This is a sample that favours compounds with a hit; in the whole collection about 2.3% have one here.
CSN inh: inhibitors of human CSN-mediated cullin deneddylation; Q92905; Purified CSN, SCF-Nedd8-OG deneddylation, fluorescence polarization; inhibition, % at 12.5 µM; 360,000 compounds, 0.38% hits; AID 651999;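 active = pattern-corrected inhibition above about 35%, with an unprinted fluorescence ratio check between 0.5 and 1.5, limit read from the data, passing the limit was not always enough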;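 also: 0% = enzyme with substrate and 100% = substrate without enzyme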
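Detection – fluorescence polarization · System – HEK293T-derived human Csn5 enzyme · Controls – substrate-only high control, full reaction low control · Timing – 90 min, room temperature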
SUMO1-SIM PPI: alters human SUMO1 binding to SIM partners; SUMO1 binding to a labelled peptide, TR-FRET, 1 h; inhibition, % at 20 µM; 360,000 compounds, 0.33% hits; AID 602429; in the data active = inhibition above about 37%
SKN-1 block: blocks SKN-1 activity in C. elegans; C. elegans VP596 Pgst-4::GFP/RFP ratio, acrylamide-induced, 24 h; inhibition, % at 21.8 µM; 360,000 compounds, 0.49% hits; AID 624304;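 active = interference check ratio from 0.5 to 1.5 plus GFP to RFP signal ratio inhibition reaching or exceeding a fixed threshold, cut at about 30% in these data, passing the limit was not always enough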
DNMT1 inh: blocks human DNA methyltransferase DNMT1; P26358; DNMT1 molecular beacon, Hinp1I cleavage, fluorescence; inhibition (reported as % activation of signal), % at 10 µM; 360,000 compounds, 0.83% hits; AID 588458; in the data active = inhibition above about 50%
Rpn11 inh: Rpn11 (human) deubiquitinase inhibition. O00487. human 26S proteasome, Ub4-pepOG fluorescence polarization; 20S core pre-blocked with epoxomicin. inhibition, % at 20 µM. 360,000 compounds, 0.59% hits. AID 588493;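 active = inhibition at 20 µM, scaled to each plate's controls, above about 33%, limit read from the data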
MT1-MMP act inh: inhibitors of human MT1-MMP activation. 360,000 compounds, 0.061% hits. GFP/RFP ratio change, % at 20 µM. HT1080 RFP-PRO-GFP cells, GFP/RFP ratio fluorescence, overnight; percent of plate control window, DMSO zero. P50281;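 active = GFP/RFP ratio change of at least 30% with cell ATP level not reduced by more than half and red fluorescence within 50% of control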
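Assay system: HT1080 RFP-PRO-GFP cells | Dosing: 20 µM single dose, 1% DMSO | Incubation: Cells overnight before dosing, compound overnight, 37 °C, 5% CO2 | Evaluation: GFP/RFP fluorescence ratio | Control set: DMSO-only wells and HT1080 RFP-L50D-GFP cell wells as references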
Active calls of the source: *; x = not tested or not shown; + = active, no number.

SMILES	CSN inh	SUMO1-SIM PPI	SKN-1 block	DNMT1 inh	Rpn11 inh	MT1-MMP act inh
CCCN1C(=O)/C(=C/c2c(N3CCNC(=O)C3CC(=O)OCC)nc3c(C)cccn3c2=O)SC1=S (stereo unspecified)	-78	-64	37	-4	x	-28
CN(Cc1cccc(F)c1)C(=O)Cc1ccc(S(=O)(=O)N2CCOCC2)s1	1	1	19	-2	-1	-2
Cc1cccc(C(=O)N(Cc2cccs2)C2CCS(=O)(=O)C2)c1 (stereo unspecified)	6	4	36*	0	0	-1
O=C1c2ccccc2C(=O)c2c([N+](=O)[O-])ccc(O)c21	-2	3	37*	48	-8	59
Cc1cccc(Cn2c(Sc3nc(C)cs3)nc3c2c(=O)[nH]c(=O)n3C)c1	1	1	40*	-1	-6	-6
C=C1CCC2[C@](C)(CO)[C@H](O)CC[C@@]2(C)[C@@H]1C/C=C1\C(=O)OC[C@H]1O (stereo partly specified)	2	5	-8	5	-2	6
Oc1cccc(/C=C/c2ccc3cccc(O)c3n2)c1	-1	-9	46*	-23	1	3
Cc1cc(F)ccc1S(=O)(=O)N1CCCOC1CNC(=O)C(=O)NCc1ccc2c(c1)OCO2 (stereo unspecified)	4	0	37*	-2	2	2
CC(C)C[C@H]1CNC(=O)C(=O)N1C[C@H]1CCCN1C[C@H](CC(C)C)N1C[C@H](CC(C)C)N(CCc2ccccc2)C(=O)C1=O	-3	-2	8	x	x	-3
COc1ccccc1Cc1c(C2CCCCC2)nc2ccc(Cl)cn12	60*	-1	5	-4	15	-2
c1ccc(-c2cnc(-c3ccccc3)nn2)cc1	-1	-6	52*	3	-1	4
COc1cc(Cc2nc3ccccc3n2C(C)c2nc3ccccc3[nH]2)cc(OC)c1 (stereo unspecified)	4	-2	-12	x	x	-4
Nc1ccc(OCCCc2c(N)nc(N)nc2N)cc1	30	31	19	29	81*	-6
CC12CCC(/C(=C/NNc3ccc([N+](=O)[O-])cc3[N+](=O)[O-])C1=O)C2(C)C (stereo unspecified)	6	-35	-3	11	-16	11
COc1ccccc1CCn1cnc(C)c1CC(C)C	62*	2	1	x	x	-8
Cn1c(SCC(=O)O)nc2sc3c(c2c1=O)CCC3	-2	-1	-2	0	1	0
COC1=CC(=O)OC(c2cccc(C(F)(F)F)c2)C1 (stereo unspecified)	-3	3	4	x	x	3
Cn1cnnc1SCC(=O)Nc1ccc(OCc2ccccc2)cc1	50*	67*	7	-10	7	5
COc1ccc2cc(CN(CCc3ccccc3)Cc3nnnn3Cc3ccco3)c(=O)[nH]c2c1	14	7	-11	-3	16	-8
COC(=O)C1=CN(c2ccc(C(C)(C)C)cc2)C(N)=C(C#N)C1c1cccc([N+](=O)[O-])c1 (stereo unspecified)	-5	-2	-10	x	x	-2
Cc1ccccc1CN1C(=O)c2ccccc2S1(=O)=O	1	44*	-4	-2	-8	-3
CC1(C)Cc2c(c(=S)nc(-c3ccccc3)n2CCCN2CCOCC2)CO1	37*	-1	14	-4	9	-5
O=C1c2nc3ccccn3c2C(=O)N1Cc1ccccc1	1	39*	4	-11	1	-1
Cc1cc2c(cc1C)-n1nnnc1C(N1CCN(C(=O)OCc3ccccc3)CC1)C(=O)N2 (stereo unspecified)	-2	-4	-13	x	x	-2
Cc1cccc(-c2ccc([N+](=O)[O-])cc2CN2CCN(c3ncc(Cc4ccccc4)cn3)CC2)c1	-1	-14	10	x	x	2
SMILES	CSN inh	SUMO1-SIM PPI	SKN-1 block	DNMT1 inh	Rpn11 inh	MT1-MMP act inh
Cc1cc(C(=O)CCC(=O)N(C)CC(=O)Nc2c(Cl)cccc2Cl)c(C)s1	90*	1	18	-9	-4	0
c1ccc(Nc2nc(-c3ccncc3)nc3ccccc23)cc1	4	0	21	6	6	3
Cc1ccccc1NC(=O)CSc1nnc(-c2ccco2)c(-c2ccco2)n1	42	27	5	106*	-25	-10
COCCCn1c(=O)/c(=C\c2ccc(OC(F)F)c(OC)c2)s/c1=C(/C#N)C(=O)NCCOC	57*	-7	-16	-3	x	-48
CN(C(=S)NC(=O)c1ccc(Cl)cc1)C1CCCCC1	-2	5	-17	-4	-2	8
Cc1ccc(NC(=O)C2(C)CCN2C(=O)C2CCCCC2)cc1C (stereo unspecified)	3	6	13	-2	-6	0
CC(C)OCP(=O)(c1ccccc1)c1ccccc1	5	51*	22	4	0	3
Cc1[nH]n(-c2ccccc2)c(=O)c1/C=N/c1ccccn1	-2	-11	51*	-5	6	2
CCOC(=O)[C@]12CCC=C1N(Cc1ccco1)C(=O)[C@H](CC(=O)NCc1cccc3ccccc13)C2	1	3	0	x	x	3
Clc1ccc2c(N/N=C/c3cccnc3)ccnc2c1	-1	-10	4	12	7	8
Cc1ccc(-n2nc(C)c(/C=N/n3c(C)n[nH]c3=S)c2Cl)cc1	-13	38*	-9	1	2	-2
CN(C)c1ncnc2c1ncn2[C@H]1CN(CCN2CCOCC2)C[C@@H](CO)O1	3	-4	2	7	-7	2
CN(C)CCNc1ccc2nnn3c4ccc(O)cc4c(=O)c1c23	14	-93	15	53*	4	24
Cc1ccc(-c2nc3cc(NC(=O)C(C)C)ccc3o2)cc1	-3	21	-9	0	-1	11
Clc1ccccc1-c1nnc(-c2ccccc2Cl)o1	4	-5	67*	0	18	-2
CC(=O)Nc1ccc(NC(=O)c2cc(-c3cc(C)c(C)cc3O)n[nH]2)cc1	7	40*	-5	-3	0	6
S=C(SSC(=S)N1CCOCC1)N1CCOCC1	-6	3	4	5	9	0
Cc1cccc(-c2nc(-c3ccncc3)no2)c1	2	8	31	2	2	0
CCC1(C)Cc2c(C#N)c(N)sc(=S)c2CO1 (stereo unspecified)	-7	-15	46*	-13	0	-17
COc1ccc(Cl)cc1-c1nc(-c2ccc(Br)o2)no1	1	4	15	28	4	-2
CC(=O)N(CCC(c1ccccc1)c1ccco1)Cc1cccs1 (stereo unspecified)	2	-3	18	1	-2	-12
